The structures appear in SMILES notation. Converted amounts (≈) assume the structure as drawn.

Data set [1] deals with T1, Bone morphogenetic protein 1 (Homo sapiens, UniProt P13497).
T1 sequence (P13497 whole entry): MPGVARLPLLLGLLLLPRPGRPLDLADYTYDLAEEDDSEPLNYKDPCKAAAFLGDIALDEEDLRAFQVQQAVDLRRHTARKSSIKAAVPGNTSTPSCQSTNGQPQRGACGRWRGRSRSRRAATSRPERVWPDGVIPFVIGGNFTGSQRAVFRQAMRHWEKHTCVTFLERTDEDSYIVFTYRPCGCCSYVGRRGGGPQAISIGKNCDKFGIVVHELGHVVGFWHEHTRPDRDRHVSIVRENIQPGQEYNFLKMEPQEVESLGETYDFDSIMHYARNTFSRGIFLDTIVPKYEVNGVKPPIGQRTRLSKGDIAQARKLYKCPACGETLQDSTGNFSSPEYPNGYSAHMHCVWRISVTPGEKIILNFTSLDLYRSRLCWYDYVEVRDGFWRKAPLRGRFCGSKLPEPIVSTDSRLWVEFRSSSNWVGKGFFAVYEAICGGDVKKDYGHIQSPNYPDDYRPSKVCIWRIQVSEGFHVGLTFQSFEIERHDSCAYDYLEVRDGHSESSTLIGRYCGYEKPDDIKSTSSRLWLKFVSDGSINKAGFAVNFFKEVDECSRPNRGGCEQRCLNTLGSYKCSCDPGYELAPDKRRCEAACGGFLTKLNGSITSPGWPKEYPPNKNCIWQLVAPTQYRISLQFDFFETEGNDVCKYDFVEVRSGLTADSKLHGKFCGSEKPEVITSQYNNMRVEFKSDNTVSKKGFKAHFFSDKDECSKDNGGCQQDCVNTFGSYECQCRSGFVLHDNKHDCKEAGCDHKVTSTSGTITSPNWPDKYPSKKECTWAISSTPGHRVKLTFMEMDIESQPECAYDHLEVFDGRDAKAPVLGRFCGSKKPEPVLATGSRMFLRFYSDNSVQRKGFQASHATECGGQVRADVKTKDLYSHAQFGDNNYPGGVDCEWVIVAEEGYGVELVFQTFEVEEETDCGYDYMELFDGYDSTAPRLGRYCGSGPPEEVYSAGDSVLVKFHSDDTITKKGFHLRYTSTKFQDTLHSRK
The experiment in a line: Inhibition of human procollagen C-proteinase expressed in CHO cells by fluorescence assay. It counts as cell-based.

Data set [2] concerns Fibroblast. The experiment in a line: Reduction in collagen deposition in human fibroblasts after 8 days by HPLC. It counts as functional, cell-based.
The nature of data set [3]: Plasma clearance in dog at 0.5 mg/kg, iv administered as single dose. Also noted: dose 0.5 mg/kg, route intravenous. In kind it is ADME, organism-based, Canis lupus familiaris. Put shortly:
(§1)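 Male dogs (n = 2) received a single intravenous dose of 0.5 mg/kg or a single oral dose of 2 mg/kg. Plasma concentrations were used to derive half-life, clearance, volume of distribution, Cmax, Tmax and oral bioavailability.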

A short description of data set [4]: Plasma clearance in rat at 2 mg/kg, iv administered as single dose. Further details: dose 2 mg/kg, route intravenous. It counts as ADME, organism-based. A digest of the protocol:
(§2)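 Male rats (n = 2) received a single intravenous dose of 2 mg/kg. Plasma sampling gave half-life, clearance and volume of distribution. Concentrations were also followed after dosing against the assay's limit of quantification.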

A short description of data set [5]: Volume of distribution in dog at 0.5 mg/kg, iv administered as single dose. The conditions noted are these: in vivo. Further details: dose 0.5 mg/kg, route intravenous. In kind it is ADME, organism-based, Canis lupus familiaris. Put shortly: as §1
The target in data set [6] is 3',5'-cyclic-AMP phosphodiesterase 4A (Homo sapiens, UniProt P27815). The experiment in a line: Inhibition of PDE4A.
The nature of data set [7]: Oral bioavailability in dog at 2 mg/kg administered as single dose. In kind it is ADME, organism-based, Canis lupus familiaris. The following applies: in vivo. A digest of the protocol: as §1
The test system of data set [8] is Zone of skin. The experiment in a line: Effect on transepidermal penetration in human cadaver skin assessed as TED flux after 24 hrs by LC-MS/MS analysis using [14C]mannitol as receptor fluid. In kind it is functional. A digest of the protocol: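 Human cadaver stratum corneum was mounted in a Franz diffusion cell and exposed for 24 h to a solution in 50% aqueous propylene glycol (pH 6.8). Compound reaching the receptor chamber was measured and a flux rate was calculated. Reported as mean ± SEM, n = 6–10.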

Data set [9] concerns the target T1, Bone morphogenetic protein 1. As to the kind of experiment: Inhibition of human procollagen C-proteinase assessed as [3H]procollagen turnover by scintillation counting.
A short description of data set [10]: Metabolic stability in dog liver microsomes assessed as half life. It counts as ADME, Canis lupus familiaris, Microsome.
The nature of data set [11]: Elimination half life in rat at 2 mg/kg, iv administered as single dose. The following applies: in vivo, read-out: beta t1/2 (converted). In kind it is ADME, organism-based. Also noted: dose 2 mg/kg, route intravenous. Put shortly:
as §2

Data set [12] deals with 3',5'-cyclic-AMP phosphodiesterase 4D (Homo sapiens, UniProt Q08499). As to the kind of experiment: Inhibition of PDE4D.
Data set [13] is described as follows: Drug level in pig skin assessed as steady state concentration at 0.9 mg/ml in 50% aqueous propylene glycol administered tropically after 24 hrs. The conditions noted are these: topical or ocular, read-out: Drug uptake. It counts as ADME, tissue-based, Sus scrofa, Zone of skin. A digest of the protocol: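 Applied topically to intact pig skin as a 0.9 mg/ml solution in 50% aqueous propylene glycol. Tissue level was measured in the upper dermis as the steady-state concentration at 24 h.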

Data set [14] is described as follows: Volume of distribution in rat at 2 mg/kg, iv administered as single dose. It counts as ADME, organism-based. Further details: dose 2 mg/kg, route intravenous. The following applies: in vivo. A digest of the protocol: as §2
A short description of data set [15]: Aqueous solubility in phosphate-buffered saline at pH 7.4 by HPLC. It counts as physicochemical.
Data set [16] in a line: Metabolic stability in human liver microsomes assessed as half life. It counts as ADME, Microsome.
The nature of data set [17]: Cmax in dog at 2 mg/kg, po administered as single dose. In kind it is ADME, organism-based, Canis lupus familiaris. Also noted: dose 2 mg/kg, route oral. The conditions noted are these: in vivo. Put shortly:
as §1

Data set [18] can be described thus: Tmax in dog at 2 mg/kg, po administered as single dose. In kind it is ADME, organism-based, Canis lupus familiaris. Also noted: dose 2 mg/kg, route oral. The following applies: in vivo. A digest of the protocol:
as §1

Data set [19] can be described thus: Saturated solubility in propylene glycol-citrate buffer-ethanol. It counts as physicochemical.
In data set [20] the target is 3',5'-cyclic-AMP phosphodiesterase 4B (Homo sapiens, UniProt Q07343). As to the kind of experiment: Inhibition of PDE4B.
For data set [21], the target named is 3',5'-cyclic-AMP phosphodiesterase 4C (Homo sapiens, UniProt Q08493). The experiment in a line: Inhibition of PDE4C.
Data set [22] can be described thus: Plasma concentration in rat at 2 mg/kg, iv administered as single dose after 2 hrs. It counts as ADME, organism-based. Also noted: dose 2 mg/kg, route intravenous. Put shortly: as §2
Data set [23] is described as follows: Dissociation constant, pKa of the compound. It counts as physicochemical.
For data set [24], the system named is Zone of skin. The experiment in a line: Effect on transepidermal penetration in human cadaver skin assessed as TED flux after 24 hrs by LC-MS/MS analysis using [14C]mannitol as receptor fluid in presence of propylene glycol-citrate buffer-ethanol. In kind it is functional. A digest of the protocol: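 Human cadaver stratum corneum was mounted in a Franz diffusion cell and exposed for 24 h to a solution in propylene glycol–citrate buffer–ethanol (20:30:50). Receptor-chamber concentration was used to calculate TED flux.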

Data set [25] in a line: Elimination half life in dog at 0.5 mg/kg, iv administered as single dose. In kind it is ADME, organism-based, Canis lupus familiaris. The following applies: in vivo, read-out: beta t1/2 (converted). Further details: dose 0.5 mg/kg, route intravenous. A digest of the protocol: as §1
Data set [26] is described as follows: Lipophilicity, log D at pH 7.4. In kind it is physicochemical. The following applies: buffer.
Data set [27] can be described thus: Metabolic stability in rat liver microsomes assessed as half life. In kind it is ADME, Microsome.
Data set [28] concerns Fibroblast. As to the kind of experiment: Reduction in collagen deposition in human fibroblasts at 10 uM after 8 days by HPLC. In kind it is functional. Also noted: scale not given: the % may be the effect or the level left.
For another data set, the target named is Stromelysin-1 (Homo sapiens, UniProt P08254). As to the kind of experiment: Inhibition of human MMP3 by fluorescence assay.
Sequence of Stromelysin-1 (P08254 whole entry): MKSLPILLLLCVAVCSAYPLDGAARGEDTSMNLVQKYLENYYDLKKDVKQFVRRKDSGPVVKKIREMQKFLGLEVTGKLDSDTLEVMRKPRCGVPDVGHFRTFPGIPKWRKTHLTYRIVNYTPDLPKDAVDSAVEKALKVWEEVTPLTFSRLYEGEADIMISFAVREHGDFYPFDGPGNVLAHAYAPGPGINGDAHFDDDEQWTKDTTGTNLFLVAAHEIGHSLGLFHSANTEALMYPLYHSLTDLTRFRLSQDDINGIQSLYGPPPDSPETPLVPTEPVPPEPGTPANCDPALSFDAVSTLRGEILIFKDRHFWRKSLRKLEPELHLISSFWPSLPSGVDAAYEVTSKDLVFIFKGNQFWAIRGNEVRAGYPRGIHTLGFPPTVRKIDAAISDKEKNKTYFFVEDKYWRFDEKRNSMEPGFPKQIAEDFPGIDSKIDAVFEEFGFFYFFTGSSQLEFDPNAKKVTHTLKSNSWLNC

Sequence of 3',5'-cyclic-AMP phosphodiesterase 4B (Q07343 whole entry): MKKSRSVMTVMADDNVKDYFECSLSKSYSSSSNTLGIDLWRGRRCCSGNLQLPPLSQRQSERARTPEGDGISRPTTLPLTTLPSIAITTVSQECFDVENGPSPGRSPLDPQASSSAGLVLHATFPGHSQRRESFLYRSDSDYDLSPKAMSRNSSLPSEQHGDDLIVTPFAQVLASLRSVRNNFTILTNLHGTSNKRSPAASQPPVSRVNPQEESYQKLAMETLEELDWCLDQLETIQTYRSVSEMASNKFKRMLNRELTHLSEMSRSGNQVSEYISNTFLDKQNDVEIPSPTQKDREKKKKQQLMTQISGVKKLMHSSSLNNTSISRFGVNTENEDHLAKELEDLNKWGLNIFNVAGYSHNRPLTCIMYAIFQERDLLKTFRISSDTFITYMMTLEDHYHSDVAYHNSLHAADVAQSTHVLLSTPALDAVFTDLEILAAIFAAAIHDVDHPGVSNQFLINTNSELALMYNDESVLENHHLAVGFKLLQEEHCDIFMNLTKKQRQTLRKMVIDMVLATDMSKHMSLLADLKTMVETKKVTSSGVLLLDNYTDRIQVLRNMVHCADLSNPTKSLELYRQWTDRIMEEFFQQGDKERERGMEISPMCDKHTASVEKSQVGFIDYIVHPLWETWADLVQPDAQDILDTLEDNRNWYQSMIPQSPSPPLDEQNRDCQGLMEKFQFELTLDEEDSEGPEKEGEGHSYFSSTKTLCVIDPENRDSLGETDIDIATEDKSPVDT
Sequence of 3',5'-cyclic-AMP phosphodiesterase 4D (Q08499 whole entry): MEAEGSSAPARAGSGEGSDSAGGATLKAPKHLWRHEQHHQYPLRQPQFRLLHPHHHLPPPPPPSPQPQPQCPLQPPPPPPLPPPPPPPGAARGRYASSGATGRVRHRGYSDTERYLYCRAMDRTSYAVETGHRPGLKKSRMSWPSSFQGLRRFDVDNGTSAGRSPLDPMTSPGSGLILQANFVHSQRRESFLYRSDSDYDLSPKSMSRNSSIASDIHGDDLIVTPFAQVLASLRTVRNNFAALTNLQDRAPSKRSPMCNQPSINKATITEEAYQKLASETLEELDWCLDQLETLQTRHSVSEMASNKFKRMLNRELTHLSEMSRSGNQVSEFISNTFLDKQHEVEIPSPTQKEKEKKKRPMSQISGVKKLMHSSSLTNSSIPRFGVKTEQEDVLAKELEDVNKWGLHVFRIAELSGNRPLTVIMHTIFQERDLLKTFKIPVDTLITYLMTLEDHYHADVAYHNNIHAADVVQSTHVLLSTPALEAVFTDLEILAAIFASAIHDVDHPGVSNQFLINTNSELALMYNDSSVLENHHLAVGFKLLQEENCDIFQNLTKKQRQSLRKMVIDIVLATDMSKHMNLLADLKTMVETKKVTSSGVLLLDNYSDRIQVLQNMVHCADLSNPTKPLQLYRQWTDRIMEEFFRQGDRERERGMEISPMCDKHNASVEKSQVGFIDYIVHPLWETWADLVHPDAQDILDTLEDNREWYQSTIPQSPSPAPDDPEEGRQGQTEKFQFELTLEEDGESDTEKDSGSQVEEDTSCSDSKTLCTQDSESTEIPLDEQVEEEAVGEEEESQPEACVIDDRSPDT
Sequence of 3',5'-cyclic-AMP phosphodiesterase 4A (P27815 whole entry): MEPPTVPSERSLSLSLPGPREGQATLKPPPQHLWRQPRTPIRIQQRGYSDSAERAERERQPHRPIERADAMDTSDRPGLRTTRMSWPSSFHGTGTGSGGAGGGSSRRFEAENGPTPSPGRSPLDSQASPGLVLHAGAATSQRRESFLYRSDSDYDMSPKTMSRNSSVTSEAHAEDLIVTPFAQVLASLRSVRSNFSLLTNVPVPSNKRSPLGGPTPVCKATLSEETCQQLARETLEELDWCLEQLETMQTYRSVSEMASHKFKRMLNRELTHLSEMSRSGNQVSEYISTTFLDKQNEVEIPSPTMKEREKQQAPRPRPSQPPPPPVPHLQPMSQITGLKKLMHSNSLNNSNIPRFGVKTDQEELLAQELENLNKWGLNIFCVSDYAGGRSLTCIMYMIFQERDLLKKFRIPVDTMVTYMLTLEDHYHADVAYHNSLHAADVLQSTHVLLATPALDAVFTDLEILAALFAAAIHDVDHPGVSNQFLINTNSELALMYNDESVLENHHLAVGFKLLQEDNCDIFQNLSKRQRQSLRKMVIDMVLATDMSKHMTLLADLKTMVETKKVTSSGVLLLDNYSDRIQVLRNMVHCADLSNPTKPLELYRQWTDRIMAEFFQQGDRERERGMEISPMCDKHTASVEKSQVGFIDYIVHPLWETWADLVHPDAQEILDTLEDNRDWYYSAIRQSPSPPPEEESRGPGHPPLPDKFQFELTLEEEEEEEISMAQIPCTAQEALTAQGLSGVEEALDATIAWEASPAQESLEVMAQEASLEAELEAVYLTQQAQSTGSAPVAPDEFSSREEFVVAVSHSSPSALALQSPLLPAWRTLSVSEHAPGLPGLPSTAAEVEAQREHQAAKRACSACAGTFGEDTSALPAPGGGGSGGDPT
Sequence of 3',5'-cyclic-AMP phosphodiesterase 4C (Q08493 whole entry): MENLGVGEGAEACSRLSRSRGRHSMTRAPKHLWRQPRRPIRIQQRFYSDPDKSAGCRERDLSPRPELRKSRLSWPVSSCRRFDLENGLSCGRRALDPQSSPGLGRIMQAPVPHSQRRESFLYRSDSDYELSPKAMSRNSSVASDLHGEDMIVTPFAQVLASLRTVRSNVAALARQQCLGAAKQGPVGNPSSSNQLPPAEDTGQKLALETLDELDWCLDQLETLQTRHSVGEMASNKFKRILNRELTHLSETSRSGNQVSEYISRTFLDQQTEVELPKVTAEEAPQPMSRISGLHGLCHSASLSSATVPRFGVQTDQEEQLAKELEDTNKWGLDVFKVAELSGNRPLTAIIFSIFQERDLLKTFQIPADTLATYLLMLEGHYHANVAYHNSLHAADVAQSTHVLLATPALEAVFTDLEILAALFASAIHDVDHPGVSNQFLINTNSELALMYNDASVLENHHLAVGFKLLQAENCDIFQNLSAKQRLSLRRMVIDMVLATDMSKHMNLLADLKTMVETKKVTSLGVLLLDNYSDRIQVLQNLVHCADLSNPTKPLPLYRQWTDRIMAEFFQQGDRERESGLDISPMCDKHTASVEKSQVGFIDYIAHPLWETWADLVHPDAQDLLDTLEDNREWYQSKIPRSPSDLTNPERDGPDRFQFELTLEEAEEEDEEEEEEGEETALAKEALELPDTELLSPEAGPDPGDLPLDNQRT

In turn, `O=C(C[C@@H](CCCC1CCCCC1)c1nc(C(=O)NCC2CC2)no1)NO` showed an IC50 in data set [1] of 33 nM.
As to `CN(Cc1ccccn1)C(=O)c1noc([C@H](CCCC2CCCCC2)CC(=O)NO)n1`, the IC50 in data set [1] was found to be 40 nM.
In turn, `O=C(C[C@@H](CCCC1CCCCC1)c1nc(C(=O)NCc2ccccn2)no1)NO` had a half-maximal inhibitory concentration (IC50) in data set [1] of 37 nM.
Still for that read-out and setting: under `CN1CCN(C(=O)c2noc([C@H](CCCC3CCCCC3)CC(=O)NO)n2)CC1` stands 54 nM; under `O=C(C[C@@H](CCCC1CCCCC1)c1nc(C(=O)N2CCCCC2)no1)NO`, 26 nM.
As for `O=C(C[C@@H](CCCC1CCCCC1)c1nc(C(=O)NCc2ccccc2)no1)NO`, the IC50 in data set [1] was 57 nM.
The compound `Cc1oc([C@H](CCCC2CCCCC2)CC(=O)NO)nc1C(N)=O` had a concentration for half-maximal inhibition (IC50) in [1] of 17 nM.
Compound `O=C(C[C@@H](CCCC1CCCCC1)c1nc(C(=O)N2CCOCC2)no1)NO` displayed an IC50 in data set [1] of 25 nM.
With `NC(=O)c1noc([C@H](CCCC2CCCCC2)CC(=O)NO)n1`, the Activity result in the data set with Fibroblast [2] was “Dose-dependent effect”; in the data set with Fibroblast [28], 76%. Also, the half-inhibitory concentration (IC50) in the data set with Fibroblast [2] (192 h) is 2100 nM; in [6] it was 1800 nM; in data set [9], 26 nM; in [12], 900 nM; in [20] it was 1500 nM; in data set [21], 2400 nM. Also, the clearance in data set [3] was 35 mL/min/kg; in [4], 157 mL/min/kg. For the same compound, the Vd in data set [5] turned out to be 4.6 L/kg; in data set [14], 12 L/kg. In [7], this compound registered a bioavailability of 13%. The results for the TED with Zone of skin [8] and in the data set with Zone of skin [24] were 0.3 microg/cm2/h and 1.59 microg/cm2/h, respectively. Moreover, the half-life in data set [10] was 9 min; in data set [11] it was 48 min; in data set [16], 19 min; in data set [25], 90 min; in data set [27], below 2 min. Also, the concentration at 24 h in data set [13] worked out at 10 µM. In [15], this compound came in with a solubility of 35 µg/mL (≈ 108 µM). Also, the Cmax in data set [17] stood at 110 ng/mL. In addition, the time to peak (Tmax) in data set [18] worked out at 30 min. This compound also had a thermodynamic solubility in [19] of 13800 µg/mL (≈ 42500 µM). Further, the concentration at 2 h in data set [22] was below 100 ng/mL. This compound also registered a pKa in data set [23] of 9. This compound registered a log distribution coefficient (logD) in [26] of 2.6.
`CNC(=O)c1noc([C@H](CCCC2CCCCC2)CC(=O)NO)n1` registered an IC50 in data set [1] of 28 nM.
For the compound `O=C(O)CNC(=O)c1noc([C@H](CCCC2CCCCC2)CC(=O)NO)n1`, the IC50 in data set [1] was 21 nM.
Still for that read-out and setting: under `CN(Cc1ccccc1)C(=O)c1noc([C@H](CCCC2CCCCC2)CC(=O)NO)n1` stands 65 nM; under `CCCNC(=O)c1noc([C@H](CCCC2CCCCC2)CC(=O)NO)n1`, 32 nM; under `CC(C)NC(=O)c1noc([C@H](CCCC2CCCCC2)CC(=O)NO)n1`, 21 nM.
Same read-out and setting: under `O=C(C[C@@H](CCCC1CCCCC1)c1nc(C(=O)N2CCCC2)no1)NO` stands 43 nM.
Still for that read-out and setting: under `NC(=O)c1coc([C@H](CCCC2CCCCC2)CC(=O)NO)n1` stands 73 nM.
As to `CN(C)C(=O)c1noc([C@H](CCCC2CCCCC2)CC(=O)NO)n1`, in the data set on Zone of skin [8], the TED stood at 2.6 microg/cm2/h. Besides, the values for the IC50 (in data set [9]; in data set [1]; on Stromelysin-1) were 9.3 nM, 10 nM and 28000 nM, respectively. The same compound showed a solubility in data set [15] of 900 µg/mL (≈ 2550 µM). This compound also returned a log distribution coefficient (logD) in data set [26] of 3.6. In addition, in the data set on Fibroblast [28], the Activity came out at 67%.
Turning to `NC(=O)c1noc([C@@H](CCCC2CCCCC2)CC(=O)NO)n1`, the IC50 in data set [1] was above 2000 nM.
On the same count and under the same terms, under `CN(C)C(=O)c1coc([C@H](CCCC2CCCCC2)CC(=O)NO)n1` stands 45 nM; under `Cc1oc([C@H](CCCC2CCCCC2)CC(=O)NO)nc1C(=O)N(C)C`, 17 nM.

The values above are taken from ChEMBL document CHEMBL1140999, “Succinyl hydroxamates as potent and selective non-peptidic inhibitors of procollagen C-proteinase: design, synthesis, and evaluation as topically applied, dermal anti-scarring agents” (Bioorg Med Chem Lett, 2008).
